Measurements reported in ChEMBL document CHEMBL1671866, “Genotyping as a tool for antibiotic resistance surveillance of Neisseria gonorrhoeae in New Caledonia: evidence of a novel genotype associated with reduced penicillin susceptibility” (2008).
Values after ≈ are worked out from the molar mass of the structure shown.

Columns and labels:
Assay type in all cases: functional
Neisseria gonorrhoeae [1] = experiment: Antibacterial activity against Neisseria gonorrhoeae harboring wild-type penA and porB1a genes by Etest method
Outline: (§1)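 Penicillin G MIC (µg/ml) by E-test gradient strip on chocolate agar plus PolyVitex, read where the inhibition zone meets the strip. Test organisms were clinical gonococcal isolates from New Caledonia, grouped by genotype. Archival chromosomally mediated resistant isolates and 12 WHO reference strains served as controls.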

Neisseria gonorrhoeae [2] = experiment: Antibacterial activity against Neisseria gonorrhoeae harboring wild-type ponA gene by disk agar diffusion method
Outline: (§2)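 Clinical N. gonorrhoeae isolates from sexually transmitted infections in New Caledonia, collected over about 3 years. Susceptibility to conventional antibiotics was tested by disk agar diffusion, and beta-lactamase production by nitrocefin discs. Archival chromosomally mediated resistant isolates and WHO reference strains (WHO-C, -G, -L, -M, -O, -P; 07QA-01 to -06) served as controls.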

Neisseria gonorrhoeae [3] = experiment: Antibacterial activity against Neisseria gonorrhoeae harboring GS gene by disk agar diffusion method; outline: as §2
Neisseria gonorrhoeae [4] = experiment: Antibacterial activity against Neisseria gonorrhoeae harboring ponA L421P mutant gene by disk agar diffusion method; outline: as §2
Neisseria gonorrhoeae [5] = experiment: Antibacterial activity against Neisseria gonorrhoeae harboring wild-type GA and wild-type penA genes by Etest method; outline: as §1
Neisseria gonorrhoeae [6] = experiment: Antibacterial activity against Neisseria gonorrhoeae by disk agar diffusion method
Outline: (§3)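 Clinical isolates were collected from sexually transmitted infections in New Caledonia over nearly 3 years. They were tested in vitro against conventional antibiotics by disk agar diffusion. Archival chromosomally mediated resistant isolates and 12 reference strains served as controls: WHO-C, -G, -L, -M, -O, -P and 07QA-01 to 07QA-06.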

Neisseria gonorrhoeae [7] = experiment: Antibacterial activity against Neisseria gonorrhoeae harboring Asp-345a insertion in penA and porB1a genes by Etest method; outline: as §1
Neisseria gonorrhoeae [8] = experiment: Antibacterial activity against Neisseria gonorrhoeae harboring GS A102S mutant gene by disk agar diffusion method; outline: as §2
Neisseria gonorrhoeae [9] = experiment: Antibacterial activity against Neisseria gonorrhoeae assessed as intermediate-resistant isolates by disk agar diffusion method; outline: as §2
Neisseria gonorrhoeae [10] = experiment: Antibacterial activity against Neisseria gonorrhoeae harboring wild-type GA gene by disk agar diffusion method; outline: as §2
Neisseria gonorrhoeae [11] = experiment: Antibacterial activity against Neisseria gonorrhoeae harboring wild-type penA and GS A102S mutant genes by Etest method; outline: as §1
Neisseria gonorrhoeae [12] = experiment: Antibacterial activity against Neisseria gonorrhoeae harboring wild-type GA and Asp-345a insertion in penA genes by Etest method; outline: as §1
Neisseria gonorrhoeae [13] = experiment: Antibacterial activity against Neisseria gonorrhoeae harboring porB1a gene by disk agar diffusion method; outline: as §2
Neisseria gonorrhoeae [14] = experiment: Antibacterial activity against Neisseria gonorrhoeae harboring wild-type penA and DA G101D mutant genes by Etest method; outline: as §1
Neisseria gonorrhoeae [15] = experiment: Antibacterial activity against Neisseria gonorrhoeae harboring porB1b and DA G101D mutant genes by disk agar diffusion method; outline: as §2
Neisseria gonorrhoeae [16] = experiment: Antibacterial activity against Neisseria gonorrhoeae assessed as susceptible isolates by disk agar diffusion method; outline: as §3
Neisseria gonorrhoeae [17] = experiment: Antibacterial activity against Neisseria gonorrhoeae harboring Asp-345a insertion in penA and DA G101D mutant genes by Etest method; outline: as §1
Neisseria gonorrhoeae [18] = experiment: Antibacterial activity against Neisseria gonorrhoeae harboring KD gene by disk agar diffusion method; outline: as §2

Work on `CC1(C)S[C@@H]2[C@H](NC(=O)Cc3ccccc3)C(=O)N2[C@H]1C(=O)O` [PENICILLIN G] yielded an MIC (Neisseria gonorrhoeae [1]) of 0.011 µg/mL (≈ 0.0329 µM), an MIC (Neisseria gonorrhoeae [2]) of 0.067 µg/mL (≈ 0.2 µM) and an MIC (Neisseria gonorrhoeae [3]) of 0.63 µg/mL (≈ 1.88 µM). For the same compound, the MIC (Neisseria gonorrhoeae [4]) was 0.059 µg/mL (≈ 0.176 µM), the MIC (Neisseria gonorrhoeae [5]) was 0.017 µg/mL (≈ 0.0508 µM) and the MIC (Neisseria gonorrhoeae [6]) was 0.064 µg/mL (≈ 0.191 µM). The MIC (Neisseria gonorrhoeae [7]) was 0.07 µg/mL (≈ 0.209 µM), the MIC (Neisseria gonorrhoeae [8]) was 0.155 µg/mL (≈ 0.464 µM) and the Activity (Neisseria gonorrhoeae [9]) was 39.9%. The MIC (Neisseria gonorrhoeae [10]) was 0.037 µg/mL (≈ 0.111 µM), the MIC (Neisseria gonorrhoeae [11]) was 0.156 µg/mL (≈ 0.467 µM) and the MIC (Neisseria gonorrhoeae [12]) was 0.081 µg/mL (≈ 0.242 µM). The MIC (Neisseria gonorrhoeae [13]) was 0.031 µg/mL (≈ 0.0927 µM), the MIC (Neisseria gonorrhoeae [14]) was 0.016 µg/mL (≈ 0.0478 µM) and the MIC (Neisseria gonorrhoeae [15]) was 0.016 µg/mL (≈ 0.0478 µM). It also gave an Activity (Neisseria gonorrhoeae [16]) of 60.1%, an MIC (Neisseria gonorrhoeae [17]) of 0.133 µg/mL (≈ 0.398 µM) and an MIC (Neisseria gonorrhoeae [18]) of 1 µg/mL (≈ 2.99 µM).
